ChEMBL document CHEMBL5236612, “Heterobivalent Inhibitors of Acetyl-CoA Carboxylase: Drug Target Residence Time and Time-Dependent Antibacterial Activity” (J Med Chem, 2022)
Values after ≈ are worked out from the molar mass of the structure shown. Active and inactive are the calls of the source. No cut-off for these calls is given here.

Columns and labels:
[1] = Inhibition of Escherichia coli ACC expressed in Escherichia coli BL21(DE3) pLysS incubated for 45 mins in presence of ATP and acetyl coA by fluorescence polarization assay
How it was run: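 E. coli BC (1 nM), biotinylated BCCP (2 nM) and CT (1 nM), His-tag purified then size-exclusion purified, preincubated with inhibitor in 100 mM HEPES pH 8.0, 15 mM KHCO3, 20 mM MgCl2. ADP detected by Transcreener fluorescence polarization; Morrison fit for Ki when tight binding; triplicate.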

[2] = test system: Escherichia coli; assay: Antibacterial activity against tolC knockout Escherichia coli incubated for 24 hrs in presence of PMBN by microbroth dilution method; format: functional
[3] = test system: Escherichia coli; assay: Antibacterial activity against acrAB knockout Escherichia coli MG1655 incubated for 24 hrs in presence of PMBN by microbroth dilution method; format: functional
[4] = test system: Escherichia coli; assay: Antibacterial activity against tolC knockout Escherichia coli incubated for 24 hrs by microbroth dilution method; format: functional
[5] = test system: Escherichia coli; assay: Antibacterial activity against Escherichia coli K12 incubated for 24 hrs by microbroth dilution method; format: functional
[6] = test system: Escherichia coli; assay: Additive antibacterial activity against Escherichia coli harbouring TolC-deficient mutant assessed as fractional inhibitory concentration index; format: functional
How it was run: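 Checkerboard MIC of two compounds combined against tolC-knockout E. coli, without PMBN; FIC index derived from combination MICs.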

[7] = test system: Escherichia coli; assay: (§1) Displacement of 11-(4-(22-(2,4-dibromo-3-(2,7-diaminopyrido[2,3-d]pyrimidin-6-yl)phenoxy)-5,8,11,14,17,20-hexaoxadocos-1-yl)-1H-1,2,3-triazol-1-yl)-N-((1S)-3-(((2S)-3-methyl-1-((3R,4S)-4-methyl-2,5-dioxopyrrolidin-3-yl)-1-oxobutan-2-yl)amino)-3-oxo-1-phenylpropyl)undecanamide from Escherichia coli ACC expressed in Escherichia coli BL21(DE3) pLysS at 50 uM preincubated for 1 hr in presence of Moiramide-B followed by compound addition by LC-MS/MS method
How it was run: (§2)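 Purified E. coli ACC (1 μM), in 100 mM HEPES pH 8.0 with 15 mM KHCO3 and 20 mM MgCl2, was held 1 h at 22 °C with equimolar heterobivalent inhibitor. Competitor was then added: 100 μM of one warhead alone, or 50 μM each of both warheads together. At timed points, aliquots were spun through G-25 gel filtration columns in 10 mM ammonium formate pH 8.0. Flow-through was denatured in 50% MeCN and bound inhibitor quantified by LC-MS/MS. Dissociation rate came from a single-exponential fit.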

[8] = Inhibition of Escherichia coli ACC incubated for 5 mins
How it was run: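 ACC reconstituted from 1 nM BC, 2 nM biotinylated BCCP and 1 nM CT (His-tagged E. coli proteins) in 100 mM HEPES pH 8.0 with 15 mM KHCO3 and 20 mM MgCl2. Enzyme was mixed with inhibitor or DMSO, and reactions were started with 10 μM ATP and 200 μM acetyl-CoA. ADP formed was read by Transcreener fluorescence polarization after a 45 min endpoint.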

[9] = test system: Escherichia coli; assay: as §1, with “100” for “50”, “hr” for “hr in presence of Moiramide-B”; how it was run: as §2
[10] = test system: Escherichia coli; assay: Antibacterial activity against acrAB knockout Escherichia coli MG1655 incubated for 24 hrs by microbroth dilution method; format: functional
[11] = test system: Escherichia coli; assay: Antibacterial activity against Escherichia coli incubated for 24 hrs in presence of PMBN by microbroth dilution method; format: functional
[12] = Inhibition of Escherichia coli ACC expressed in Escherichia coli BLR(DE3) cells
[13] = test system: Escherichia coli; assay: Synergistic antibacterial activity against Escherichia coli harbouring TolC-deficient mutant assessed as fractional inhibitory concentration index at […] in presence of PMBN; format: functional; settings: dose 0.025 µM
[14] = test system: Escherichia coli; assay: as §1, with “6-(2,6-dibromophenyl)pyrido[2,3-d]pyrimidine-2,7-diamine” for “Moiramide-B”; how it was run: as §2
[15] = test system: Escherichia coli; assay: Antibacterial activity against Escherichia coli harbouring TolC-deficient mutant assessed as post antibiotic effect by measuring time required for increase in 1 log10 CFU/ml of bacteria at 32 times MIC incubated for 1 hr followed by compound washout and measured for 16 hrs; format: functional
[16] = test system: Escherichia coli; assay: Antibacterial activity against Escherichia coli harbouring TolC-deficient mutant assessed as post antibiotic effect by measuring time required for increase in 1 log10 CFU/ml of bacteria at 8 times MIC incubated for 1 hr followed by compound washout and measured for 16 hrs; format: functional
[17] = test system: Escherichia coli; assay: Antibacterial activity against Escherichia coli harbouring TolC-deficient mutant assessed as post antibiotic effect by measuring time required for increase in 1 log10 CFU/ml of bacteria at 16 times MIC incubated for 1 hr followed by compound washout and measured for 16 hrs; format: functional
[18] = Inhibition of Escherichia coli biotin carboxylase in presence of ATP and NADH by UV-Vis spectrophotometric assay

SMILES | IC50 [1] [nM] | MIC [2] [µM] | MIC [3] [µM] | MIC [4] [µM] | MIC [5] [µM] | Activity [9] | other results
C#CCCCCOCCOCCOCCOCCOCCOCCOCCOCCOCCOCCOCCOCCOCCOCCOCCOCCOCCOCCOc1ccc(Br)c(-c2cc3cnc(N)nc3nc2N)c1Br | 126 | 12.5 | > 25 | > 25 |  |  | 
C#CCCCCOCCOCCOCCOCCOCCOCCOc1ccc(Br)c(-c2cc3cnc(N)nc3nc2N)c1Br | 32 |  | 6.25 |  | > 25 |  | 
Nc1ncc2cc(-c3c(Br)cccc3Br)c(N)nc2n1 |  |  |  | 1.56 (≈ 0.616 µg/mL) |  | inactive | fractional inhibitory concentration index (FICI) [6]: 0.5; Activity [7]: Active; IC50 [8]: < 5 nM
C/C=C/C=C/C(=O)N[C@@H](CC(=O)N[C@H](C(=O)[C@@H]1C(=O)NC(=O)[C@H]1C)C(C)C)c1ccccc1 | 4.5 | 0.1 | 0.39 | 1.56 (≈ 0.708 µg/mL) | > 25 | inactive | fractional inhibitory concentration index (FICI) [6]: 0.5; MIC [10]: 25 µM (≈ 11.3 µg/mL); MIC [11]: 3.13 µM; IC50 [12]: 6 nM; FIC [13]: 0.38; Activity [14]: Active
C#CCCCCOCCOCCOCCOCCOCCOCCOCCOCCOCCOCCOCCOCCOCCOCCOCCOc1ccc(Br)c(-c2cc3cnc(N)nc3nc2N)c1Br | 64 | 12.5 | > 25 | 25 (≈ 28.8 µg/mL) | > 25 |  | 
CC(C)[C@H](NC(=O)C[C@H](NC(=O)CCCCCCCCCCn1cc(CCCCOCCOCCOCCOCCOCCOCCOc2cc(Br)c(-c3cc4cnc(N)nc4nc3N)c(Br)c2)nn1)c1ccccc1)C(=O)[C@@H]1C(=O)NC(=O)[C@H]1C | 3.53 | 0.78 | > 25 | 6.25 (≈ 8.28 µg/mL) |  |  | 
CC(C)[C@H](NC(=O)C[C@H](NC(=O)CCCCCCCCCCn1cc(CCCCOCCOCCOCCOCCOCCOCCOCCOCCOCCOCCOCCOCCOc2ccc(Br)c(-c3cc4cnc(N)nc4nc3N)c2Br)nn1)c1ccccc1)C(=O)[C@@H]1C(=O)NC(=O)[C@H]1C |  | 1.56 | 6.25 |  | > 25 | inactive | Ki [1]: 0.18 nM; Activity [7]: Active; PAE [15]: 3.6 h; PAE [16]: 2.1 h; PAE [17]: 2.6 h; Activity [14]: Active
C#CCCCCOCCOCCOCCOc1ccc(Br)c(-c2cc3cnc(N)nc3nc2N)c1Br | 19 | 1.56 | 3.13 |  | > 25 |  | 
COc1cc(Br)c(-c2cc3cnc(N)nc3nc2N)c(Br)c1 |  |  |  |  |  |  | IC50 [18]: 1200 nM
CC(C)[C@H](NC(=O)C[C@H](NC(=O)CCCCCCCCCCn1cc(CCCCOCCOCCOCCOCCOCCOCCOCCOCCOCCOc2ccc(Br)c(-c3cc4cnc(N)nc4nc3N)c2Br)nn1)c1ccccc1)C(=O)[C@@H]1C(=O)NC(=O)[C@H]1C |  | 0.78 | 3.13 |  | > 25 | inactive | Ki [1]: 0.31 nM; Activity [7]: Active; PAE [15]: 3.4 h; PAE [16]: 1.2 h; PAE [17]: 1.8 h; Activity [14]: Active
C#CCCCCOCCOCCOCCOCCOCCOCCOc1cc(Br)c(-c2cc3cnc(N)nc3nc2N)c(Br)c1 | 849 | > 25 | > 25 |  |  |  | 
COc1ccc(Br)c(-c2cc3cnc(N)nc3nc2N)c1Br |  |  |  |  |  |  | IC50 [18]: ≤ 250 nM
CC(C)[C@H](NC(=O)C[C@H](NC(=O)CCCCCCCCCCn1cc(CCCCOCCOCCOCCOc2ccc(Br)c(-c3cc4cnc(N)nc4nc3N)c2Br)nn1)c1ccccc1)C(=O)[C@@H]1C(=O)NC(=O)[C@H]1C |  | 0.78 | 6.25 | 3.13 (≈ 3.73 µg/mL) | > 25 | inactive | Ki [1]: 0.26 nM; Activity [7]: Active; PAE [15]: 2.6 h; PAE [16]: 1 h; PAE [17]: 1.2 h; Activity [14]: Active
C#CCCCCOc1ccc(Br)c(-c2cc3cnc(N)nc3nc2N)c1Br | ≤ 1 | 0.78 | 0.78 | 1.56 (≈ 0.766 µg/mL) | > 25 |  | MIC [10]: > 25 µM; MIC [11]: 12.5 µM
CC(C)[C@H](NC(=O)C[C@H](NC(=O)CCCCCCCCCCn1cc(CCCCOCCOCCOCCOCCOCCOCCOc2ccc(Br)c(-c3cc4cnc(N)nc4nc3N)c2Br)nn1)c1ccccc1)C(=O)[C@@H]1C(=O)NC(=O)[C@H]1C |  | 0.39 | 3.13 |  | > 25 |  | Ki [1]: 0.25 nM; MIC [10]: > 25 µM; PAE [15]: 3.4 h; PAE [16]: 1.7 h; PAE [17]: 1.7 h; MIC [11]: > 25 µM
CC(C)[C@H](NC(=O)C[C@H](NC(=O)CCCCCCCCCCn1cc(CCCCOCCOCCOCCOCCOCCOCCOCCOCCOCCOCCOCCOCCOCCOCCOCCOc2ccc(Br)c(-c3cc4cnc(N)nc4nc3N)c2Br)nn1)c1ccccc1)C(=O)[C@@H]1C(=O)NC(=O)[C@H]1C |  | 1.56 | 12.5 |  | > 25 | inactive | Ki [1]: 0.33 nM; Activity [7]: Active; PAE [15]: 4.6 h; PAE [16]: 1.9 h; PAE [17]: 3.8 h; Activity [14]: Active
Nc1ncc2cc(-c3c(Br)cc(OCCO)cc3Br)c(N)nc2n1 |  |  |  |  |  |  | IC50 [18]: 730 nM
C#CCCCCOCCOCCOCCOCCOCCOCCOCCOCCOCCOc1ccc(Br)c(-c2cc3cnc(N)nc3nc2N)c1Br | 98 | 12.5 | 15 | 25 (≈ 22.2 µg/mL) | > 25 |  | 
CC(C)[C@H](NC(=O)C[C@H](NC(=O)CCCCCCCCCCn1cc(CCCCOc2ccc(Br)c(-c3cc4cnc(N)nc4nc3N)c2Br)nn1)c1ccccc1)C(=O)[C@@H]1C(=O)NC(=O)[C@H]1C | 1.81 | 0.78 | 12.5 |  | > 25 | inactive | Activity [7]: Active; PAE [15]: 3.8 h; PAE [16]: 1.9 h; PAE [17]: 2.2 h; Activity [14]: Active
CC(C)[C@H](NC(=O)C[C@H](NC(=O)CCCCCCCCCCN=[N+]=[N-])c1ccccc1)C(=O)[C@@H]1C(=O)NC(=O)[C@H]1C | 74 | 0.2 | 1.56 |  | > 25 |  | MIC [10]: > 25 µM; MIC [11]: 12.5 µM
C#CCCCCOCCOCCOCCOCCOCCOCCOCCOCCOCCOCCOCCOCCOc1ccc(Br)c(-c2cc3cnc(N)nc3nc2N)c1Br | 82 |  | > 25 | 25 (≈ 25.5 µg/mL) | > 25 |  | 
Nc1ncc2cc(-c3c(Br)ccc(OCCO)c3Br)c(N)nc2n1 |  |  |  |  |  |  | IC50 [18]: 550 nM
